Reference: the RNAGym collection of RNA variant scans (doi:10.1126/science.aae0568)
Fewer inactive variants are shown than the library holds.

B1: tRNA (parent)
chain: GUUCCGUUGGCGUAAUGGUAACGCGUCUCCCUCCUAAGGAGAAGACUGCGGGUUCGAGUCCCGUACGGAACG

Variants of: B1
Assay: yeast fitness relative to wild type (ratio to wild type); higher = fitter; tRNA-Arg(CCU), competitive growth, 37 C, YPD
Method in brief: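 Gene amplicons from the start population and from each of six end populations were read by 100-nucleotide paired-end sequencing. Those end populations came from pooled Saccharomyces cerevisiae strains carrying tRNA-Arg(CCU) gene variants at the native locus, competed in YPD at 37°C for 24 hours. Fitness relative to wild type was worked out from changes in genotype frequencies. Genotypes needed ≥ 100 starting reads, and estimates < 0.5 were set to 0.5.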
For GUUCCGUUGGCGUAUUGGUAACGCGUCUCGCUCCUAAGGAGAAGACUGCGGGUUCGAGUCCCGUACGGAACG [A15U C30G], the yeast fitness was at most 0.5.
In the case of GUUCCGUUGGCGUAUUGGUAACGCGUGUCCCUCCUAAGGAGAAGACUGCGGGUUCGAGUCCCGUACGGAACG [A15U C27G], the yeast fitness is reported as 0.531.
Work on GUUCCGUUGGCGUAUUGGUAACGCGUCUCCCUCCUAAGGAGAUGACUGCGGGUUCGAGUCCCGUCCGGAACG [A15U A43U A65C] yielded a yeast fitness of 0.569.
Variant GUUCCGUUGGCGUAUUGGUAACGCGUCUCCCUCCUAAGGAGACGACUGCGGGUUCGAGUCCCGUACUGAACG [A15U A43C G67U] has a yeast fitness of at most 0.5.
GUUCCGUUGGCGUAUUGGUAAGGCGUUUCCCUCCUCAGCAGAAGACUCCGGGUUCGAGUCCCUUACGGAUCG [A15U C22G C27U A36C G39C G48C G63U A70U] gave a yeast fitness of at most 0.5.
GUUCCGUUGGCGUAUUGGUAAUGCGUCUCCCUCCUAAGCAGAAGACUGCGGGUUCGAGUCCCGUACGGAACG [A15U C22U G39C] showed a yeast fitness of at most 0.5.
For GUUCCGUUGGCGUAUUGGUAACGCGUGUCCCUCCUAAGGAGAAGACUGCGGGUUCGAGUCCAGUAAGGAACG [A15U C27G C62A C66A], the yeast fitness was at most 0.5.
In the case of GUUCCGUUGGCGUAUUGGUAACGCGUCUCCCUCCUAAGGAGAAGACUGCGGGUUCGAGUCCCGUUCGGAACG [A15U A65U], the yeast fitness is reported as 0.775.
For GUUCCGUUGGCGUAUUGGUAACGCGUCUCCCUCCUAAGGAGAAGACUGCGGGUUCGAGUCCCGUGCGGAACG [A15U A65G], the yeast fitness was 0.649.
GUUCCGUUGGCGUAUUGGUAACGCGUGGCCCUCCUAAGGAGAAGACUGCGGGUUCGAGUCCCGUACCGAACG [A15U C27G U28G G67C] showed a yeast fitness of at most 0.5.
With GUUCCGUUGGCGUAUUGGUAAGGCGUCUCCUUCCUAAGGAGAAGACUGCGGGUUCGCGUCCCGAACGAAACG [A15U C22G C31U A57C U64A G68A] the yeast fitness was 0.553.
Variant GUUCCGUUGGCGUAUUGGUAACGGGUCUCCCUCCUAAGGAGCAGACUGCGGGUUUGAGUCCCGUACGUAACG [A15U C24G A42C C55U G68U] has a yeast fitness of at most 0.5.
Work on GUUCCGUUGGCGUAUUGGUAACGCGUUUCCCUCUUAAGGACAAGACGGCGGGUUCGAGUCCCGUACGGAACG [A15U C27U C34U G41C U47G] yielded a yeast fitness of 0.555.
In the case of GUUCCGUUGGCGUAUUGGUAACGCGUCUACCUCCUAAGGAGAAGACUCCGGGUUCGAGUCCCGUACGGAACG [A15U C29A G48C], the yeast fitness is reported as at most 0.5.
For GUUCCGUUGGCGUAUUGGUAAUGCGUCUCCCUCCUAAGGAGAAGACUGCGGGUUCGAGUCCCGUACGGACCG [A15U C22U A70C], the yeast fitness was at most 0.5.
In the case of GUUCCGUUGGCGUAUUGGUAACGUGUUUCCCUCCUAAGGAGAAGACUGUGGGUUCGAGUCCCGUACGGAACG [A15U C24U C27U C49U], the yeast fitness is reported as at most 0.5.
In the case of GUUCCGUUGGCGUAUUGGUAACGAGUCUCCCUCGUAAGUAGAAGACUGCGGGUUCGACUCCCGUACGGAACG [A15U C24A C34G G39U G58C], the yeast fitness is reported as at most 0.5.
GUUCCGUUGGCGUAUUGGUAACGCGUGUCCCUCCUAAGGAGAAGACUGAGGUUUCGAGUCCCGUACGGAACG [A15U C27G C49A G52U] showed a yeast fitness of at most 0.5.
GUUCCGUUGGCGUAUUGGUAAGGCGUGUCCCUCCUAAGGAGCAGACUGCGGGUUCGAGUCCCCUACGGAACG [A15U C22G C27G A42C G63C] showed a yeast fitness of at most 0.5.
For GUUCCGUUGGCGUAUUGGUAACGCGUUUCCCUCCUGAGGAGAAGACUGCGGGUUCGAGUCUUGUACGGAACG [A15U C27U A36G C61U C62U], the yeast fitness was at most 0.5.
In the case of GUUCCGUUGGCGUAUUGGUAACGCGUUUCCCUCCUAAGGAGAAGACUCCGGGUUCGAGUCCCGUACGGAUCG [A15U C27U G48C A70U], the yeast fitness is reported as 0.549.
With GUUCCGUUGGCGUAUUGGUAACGCGUUUCCCUCCUAAGGAGAAGACUGCGGGUUCGAGUCCCGUUCGGAACG [A15U C27U A65U] the yeast fitness was 0.725.
In the case of GUUCCGUUGGCGUAUUGGUAACGCGUUUCCCUCCUGAGGAGAAGACUGCGGGUUCCAGUCCCGUACGGAACG [A15U C27U A36G G56C], the yeast fitness is reported as at most 0.5.
Work on GUUCCGUUGGCGUAUUGGUAACGGGUCUCCCUCCUAAGGAGCAGACUGCGGGUUCGAGUCCUGUACGGAACG [A15U C24G A42C C62U] yielded a yeast fitness of at most 0.5.
In the case of GUUCCGUUGGCGUAUUGGUAACGCGUCUACCUCCUAAGGAGAAGACUGGGGGUUCGAGUCCCGUACGGAACG [A15U C29A C49G], the yeast fitness is reported as 0.634.
In the case of GUUCCGUUGGCGUAUUGGUAACGCGUUUCCCUCCUAAGGAGAACACUGCGGGUUCGACUCCCCUACGGAACG [A15U C27U G44C G58C G63C], the yeast fitness is reported as at most 0.5.
GUUCCGUUGGCGUAUUGGUAACGCGUCUCCCUCCUAAGGAGAAGCAUGCGGGUUCGAGUCCCGUAUGGAACG [A15U A45C C46A C66U] gave a yeast fitness of at most 0.5.
Work on GUUCCGUUGGCGUAUUGGUAAGGCGUCUCCUCCCUAAGGAGAAGACUGCGGGUUCGCGUCCCGAACGAAACG [A15U C22G C31U U32C A57C U64A G68A] yielded a yeast fitness of at most 0.5.
GUUCCGUUGGCGUAUUGGUAAGGCGUCUCCUUCCUAAGGAGAAGAGUGCGGGUUCGAGUCCCAUACGGAACG [A15U C22G C31U C46G G63A] gave a yeast fitness of at most 0.5.
For GUUCCGUUGGCGUAUUGGUAACGCGUCUCCCUCCUAAGGAGAGGACUGCGGGUUCGAGCCCCGUACGGAACG [A15U A43G U59C], the yeast fitness was 0.53.
GUUCCGUUGGCGUAUUGGUAAUGCGUCUCCCUCCUAAGGAGAAGACUGCGGGUCCGAGUCCCGUACGGAACG [A15U C22U U54C] gave a yeast fitness of 0.754.
Variant GUUCCGUUGGCGUAUUGGUAACGCGUCUCCCUCCUAAGGAGACGACUGCGGGUUCGAGUCCCGUACGGAACG [A15U A43C] has a yeast fitness of 0.825.
Variant GUUCCGUUGGCGUAUUGGUAACGCGUCUCCCUCCUAAGGAGAAGUGUGCGGGUUCGAGUCCCGUACGGAACG [A15U A45U C46G] has a yeast fitness of at most 0.5.
GUUCCGUUGGCGUAUUGGUAACGCGUCUACGUCCUAAGGAGAAGACUGCGGGUUCGAGUGCCGUACGGAACG [A15U C29A C31G C60G] gave a yeast fitness of 0.618.
Work on GUUCCGUUGGCGUAUUGGUAAGGCAUCUCCUUCCUAAGGAGAAGACUGCGGGUUCGCGUCCCGAACGAAACG [A15U C22G G25A C31U A57C U64A G68A] yielded a yeast fitness of at most 0.5.
In the case of GUUCCGUUGGCGUAUUGGUAACGUGUCUCCCUCCUAGGGAGAAGACUGCGGGUUCGAGUCCCGUACGGAACG [A15U C24U A37G], the yeast fitness is reported as at most 0.5.
Work on GUUCCGUUGGCGUAUUGGUAACGCGUCUCCCUCCUAAGGAGCCGACUGCGGGUUCGAGUCCCGUACGGAACG [A15U A42C A43C] yielded a yeast fitness of 0.561.
In the case of GUUCCGUUGGCGUAUUGGUAACGCGUCUCCCUCCUAAGGAGAUGACUGCGGGUUUGAGUACCGUACGGAACG [A15U A43U C55U C60A], the yeast fitness is reported as 0.69.
